The values below come from ChEMBL document CHEMBL4138074, “(Indolylalkyl)piperidine carbamates as inhibitors of fatty acid amide hydrolase (FAAH)” (Medchemcomm, 2017).

Data set [1] deals with T1, Fatty-acid amide hydrolase 1 (Rattus norvegicus, UniProt P97612).
T1 sequence (P97612 whole entry): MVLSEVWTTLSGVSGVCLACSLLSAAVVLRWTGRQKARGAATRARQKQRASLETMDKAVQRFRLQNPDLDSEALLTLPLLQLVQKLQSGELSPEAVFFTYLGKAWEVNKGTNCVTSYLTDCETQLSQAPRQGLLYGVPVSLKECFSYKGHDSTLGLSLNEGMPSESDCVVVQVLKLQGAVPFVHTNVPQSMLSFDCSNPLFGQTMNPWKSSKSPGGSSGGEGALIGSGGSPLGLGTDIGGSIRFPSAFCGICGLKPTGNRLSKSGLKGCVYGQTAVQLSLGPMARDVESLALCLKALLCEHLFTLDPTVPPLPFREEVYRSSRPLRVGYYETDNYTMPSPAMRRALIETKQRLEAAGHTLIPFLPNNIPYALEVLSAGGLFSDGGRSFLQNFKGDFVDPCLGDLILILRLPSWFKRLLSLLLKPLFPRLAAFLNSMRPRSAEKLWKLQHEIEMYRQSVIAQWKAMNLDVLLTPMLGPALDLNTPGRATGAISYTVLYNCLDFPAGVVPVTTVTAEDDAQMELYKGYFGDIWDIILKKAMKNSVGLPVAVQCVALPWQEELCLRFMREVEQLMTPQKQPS
The data set is described as follows: Inhibition of FAAH in rat brain microsomes assessed as reduction in enzyme-mediated 4-pyren-1-ylbutanoic acid release using N-(2-hydroxyethyl)-4-pyren-1-ylbutanamide as substrate incubated fro 60 mins by reversed phase HPLC method. The procedure, abridged:
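Rat brain microsomes as enzyme source; fluorogenic substrate N-(2-hydroxyethyl)-4-pyren-1-ylbutanamide, with Triton X-100 in the incubation buffer to solubilize substrate and stabilize the membrane-bound enzyme. Incubation 60 min. Released 4-pyren-1-ylbutanoic acid quantified by reversed-phase HPLC with fluorescence detection, using 6-pyren-1-ylhexanoic acid as internal standard. Product is compared with and without inhibitor. IC50 is the mean of at least two independent determinations.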

The nature of data set [2]: Metabolic stability in rat liver S9 fractions assessed as parent compound remaining in presence of NADPH incubated fro 30 mins by HPLC and MS-detection based method. The data set is classed as ADME, subcellular, S9 fraction. Particulars: read-out: Stability. The procedure, abridged:
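Compound incubated with rat liver S9 fraction plus cofactor NADPH for 30 min. Parent remaining measured by reversed-phase HPLC with MS detection and expressed as percent of parent. Mean ± SD of three independent determinations.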

Data set [3] can be described thus: Metabolic stability in porcine blood plasma assessed as parent compound remaining incubated fro 30 mins by HPLC and MS-detection based method. The data set is classed as ADME, cell-free, Sus scrofa. The conditions noted are these: pig, read-out: Stability. The procedure, abridged:
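Porcine blood plasma incubation, 30 min. Remaining parent quantified by reversed-phase HPLC with MS detection and reported as percent remaining. Mean ± SD, n = 3 independent determinations.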

Structures are written as SMILES.

The IC50 is the midpoint of a concentration-inhibition curve. In the case of `COc1ccc2c(ccn2CCC2CCN(C(=O)Oc3ccccc3)CC2)c1`, in data set [1], the half-maximal inhibitory concentration (IC50) was determined as 360 nM. For `O=C(Oc1ccccc1)N1CCC(Cn2ccc3ccccc32)CC1`, the remaining at 0.5 h in data set [2] was found to be 63%; in data set [3], 93%. For the same compound, the IC50 in data set [1] is 9800 nM. As for `O=C(Oc1ccccc1)N1CCN(CCn2ccc3cnccc32)CC1`, in data set [1], the half-maximal inhibitory concentration (IC50) came out at 790 nM. For `O=C(Oc1ccccc1)N1CCN(CCn2ccc3ccncc32)CC1`, the IC50 in data set [1] was 310 nM. With `O=C(Oc1ccccc1)N1CCC(CCCn2ccc3ccccc32)CC1`, the figures for the remaining at 0.5 h in data set [2] and in data set [3] were 80% and 93%, respectively. Moreover, the IC50 in data set [1] came out at 570 nM.

Turning to `O=C(Oc1ccccc1)N1CCC(CCn2c3ccccc3c3ccccc32)CC1`, the IC50 in data set [1] was determined as 410 nM. In the case of `O=C(Oc1ccccc1)N1CCC(CCCCn2ccc3ccccc32)CC1`, the remaining at 0.5 h in data set [2] is 78%; in data set [3], 87%. Also, the IC50 in data set [1] came to 180 nM. For the compound `N#Cc1ccc2c(ccn2CCC2CCN(C(=O)Oc3ccccc3)CC2)c1`, in data set [1], the IC50 is 970 nM.

In the case of `O=C(Oc1ccccc1)N1CCN(CCn2ccc3cccnc32)CC1`, the half-inhibitory concentration (IC50) in data set [1] stood at 200 nM. For the compound `O=C(Oc1ccccc1)N1CCC(CCn2ccc3c(F)cccc32)CC1`, the IC50 in data set [1] amounted to 110 nM. Take `O=C(Oc1ccccc1)N1CCC(CCn2ccc3cc(Cl)ccc32)CC1`: in data set [1], the IC50 turned out to be 410 nM. Turning to `O=C(Oc1ccccc1)N1CCC(CCn2ccc3cc(F)ccc32)CC1`, in data set [1], the IC50 is 130 nM. On the same count and under the same terms, for `O=C(Oc1ccccc1)N1CCC(CCn2ccc3ncccc32)CC1` the value was 1700 nM. As to `O=C(Oc1ccccc1)N1CCC(CCn2ccc3ccc(F)cc32)CC1`, the remaining at 0.5 h in data set [2] stood at 82%; in data set [3] it was 93%. In data set [1], the IC50 turned out to be 46 nM. On the same counts, the results for `O=C(Oc1ccccc1)N1CCC(CCn2ccc3ccccc32)CC1` are 87%, 94% and 110 nM. Take `Cc1ccc2c(ccn2CCC2CCN(C(=O)Oc3ccccc3)CC2)c1`: the IC50 in data set [1] was 700 nM. For `CN(CCCCCn1ccc2ccc(F)cc21)C(=O)Oc1ccccc1`, the figures for the remaining at 0.5 h in data set [2] and in data set [3] were 65% and 93%, respectively. For the same compound, the IC50 in data set [1] stood at 1600 nM. For `O=C(Oc1ccccc1)N1CCC(CCn2ccc3cccc(F)c32)CC1`, the IC50 in data set [1] came out at 52 nM. Still for that read-out and setting: under `O=C(Oc1ccccc1)N1CCN(CCn2ccc3ccc(F)cc32)CC1` stands 180 nM.
